Values after ≈ are worked out from the molar mass of the structure shown.
Experiments:
Escherichia coli = experiment: In Vitro minimal inhibitory concentration against Escherichia coli (ATCC 39188); format: functional
Summary of the method: (§1)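 Serial broth dilution in heart infusion broth. Inoculum was a 10^-4 dilution of an overnight culture. Seeded antibiotic-containing tubes were incubated 37 °C for 20 h. […] Values are the average of triplicate determinations.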

Klebsiella pneumoniae = experiment: In Vitro minimal inhibitory concentration against Klebsiella pneumoniae (NCTC 418); format: functional; summary of the method: as §1
Pseudomonas aeruginosa = experiment: In Vitro minimal inhibitory concentration against Pseudomonas aeruginosa (1101-75); format: functional; summary of the method: as §1
Salmonella typhi = experiment: In Vitro minimal inhibitory concentration against Salmonella typhi (O-901); format: functional, Salmonella enterica subsp. enterica serovar Typhi; conditions: Salmonella enterica
Summary of the method: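 Serial broth dilution MIC. Inoculum: overnight culture diluted 10^-4 in heart infusion broth. Seeded antibiotic-containing broth tubes incubated 20 h at 37 °C. MIC is the lowest concentration preventing visible growth. Concentrations tested up to 128 μg/mL. Values are the average of triplicate determinations.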

Staphylococcus aureus = experiment: In Vitro minimal inhibitory concentration against Staphylococcus aureus (FDA 209P); format: functional; summary of the method: as §1

SMILES	MIC (Escherichia coli) [µg/mL]	MIC (Klebsiella pneumoniae) [µg/mL]	MIC (Pseudomonas aeruginosa) [µg/mL]	MIC (Salmonella typhi) [µg/mL]	MIC (Staphylococcus aureus) [µg/mL]
CC1(C)S[C@@H]2[C@H](NC(=O)Cc3ccccc3)C(=O)N2[C@H]1C(=O)O [PENICILLIN G]	2.3 (≈ 6.88 µM)	> 128	> 128	> 128	0.4 (≈ 1.2 µM)
CS(=O)(=O)C1(C(=O)O)C(=O)NC[C@@H]2[C@H](NC(=O)Cc3ccccc3)C(=O)N21 (stereo not given in full)	97.2 (≈ 246 µM)	51 (≈ 129 µM)	120 (≈ 303 µM)	65.3 (≈ 165 µM)	48.5 (≈ 123 µM)
CS(=O)(=O)C1=C(O)NC[C@@H]2[C@H](NC(=O)Cc3ccccc3)C(=O)N12 (racemic)	> 128	> 128	> 128	> 128	> 128
CS(=O)(=O)OC1=C(C(=O)O)N2C(=O)[C@@H](NC(=O)Cc3ccccc3)[C@H]2CN1 (racemic)	0.95 (≈ 2.4 µM)	0.68 (≈ 1.72 µM)	4.38 (≈ 11.1 µM)	1.2 (≈ 3.03 µM)	0.07 (≈ 0.177 µM)
O=C(Cc1ccccc1)N[C@@H]1C(=O)N2C(C(=O)O)=C(O)NC[C@H]12 (racemic)	94.7 (≈ 298 µM)	> 128	> 128	> 128	29.5 (≈ 93 µM)
CC1=C(C(=O)O)N2C(=O)[C@@H](NC(=O)Cc3ccccc3)[C@H]2SC1	13.1 (≈ 39.5 µM)	2.98 (≈ 8.97 µM)	100 (≈ 301 µM)	24.5 (≈ 73.7 µM)	0.64 (≈ 1.93 µM)
CS(=O)(=O)OC1=C(C(=O)OCc2ccccc2)N2C(=O)[C@@H](NC(=O)Cc3ccccc3)[C@H]2CN1 (racemic)	> 128	> 128	> 128	> 128	> 128
CO/N=C(\C(=O)N[C@@H]1C(=O)N2C(C(=O)O)=C(COC(C)=O)CS[C@H]12)c1csc(N)n1 [CEFOTAXIME]	0.25 (≈ 0.549 µM)	10.2 (≈ 22.5 µM)	62.4 (≈ 137 µM)	20.3 (≈ 44.6 µM)	0.08 (≈ 0.176 µM)
O=C(Cc1ccccc1)N[C@@H]1C(=O)N2C(C(=O)O)=C(OS(=O)(=O)C(F)(F)F)NC[C@H]12 (racemic)	0.09 (≈ 0.2 µM)	0.24 (≈ 0.534 µM)	1.15 (≈ 2.56 µM)	0.68 (≈ 1.51 µM)	0.01 (≈ 0.0223 µM)
O=C(Cc1ccccc1)N[C@@H]1C(=O)N2C(C(=O)OCc3ccccc3)=C(OS(=O)(=O)C(F)(F)F)NC[C@H]12 (racemic)	> 128	> 128	> 128	> 128	> 128

Source: ChEMBL document CHEMBL1131185, “Syntheses of new isodethiaazacephems as potent antibacterial agents” (1998)
